# Measured values collected from several papers.
# Lines come from different studies, so protocols differ.
# Target: Phosphatidylinositol 3-kinase catalytic subunit type 3 (PIK3C3, Homo sapiens, UniProt Q8NEB9)
SMILES,effect on,technique,concentration,remaining binding [%]
Cc1cnc(Nc2ccc(C(=O)N3CCC(N4CCCC4)CC3)cc2)nc1-c1cc2ccccc2s1,binding,competition with immobilised ligand,1 µM,14
COc1cnc(Nc2cccc(S(N)(=O)=O)c2)nc1N1CCN(c2ccccc2)C(=O)C1,binding,competition with immobilised ligand,1 µM,64
CN(C)c1nccc(-c2cnc3ncccn23)n1,binding,,1 µM,48
CO[C@@H](C)c1c(Nc2ccc([C@H](N(C)C(=O)C3CCS(=O)(=O)CC3)C(F)(F)F)cc2)cnc2cc(Cl)nn12,cell-free assay,competition with immobilised ligand,1 µM,100
Cc1cnn2ncc(-c3ccnc(N(C)C)n3)c2c1,binding,,1 µM,87
O=C(O)c1cc(-c2ccc(C3CCNCC3)cc2)c2ccc(-c3ccc(C(F)(F)F)cc3)cc2c1,cell-free assay,competition with immobilised ligand,1 µM,100
O=C(c1ccc(Nc2nccc(-c3cc4ccccc4s3)n2)cc1)N1CCC(N2CCCC2)CC1,binding,competition with immobilised ligand,1 µM,4.9
C[C@@H](c1ccc(-n2cnc3c(N)ncnc32)cc1)N1CCc2nn(C)c(Cc3ccccc3)c2C1=O,binding,competition with immobilised ligand,0.1 µM,76
O=C(c1ccc(Nc2ncc(Cl)c(-c3ccc(Cl)s3)n2)cc1)N1CCC(N2CCCC2)CC1,binding,competition with immobilised ligand,1 µM,54
COc1ccnn2ncc(-c3ccnc(N(C)C)n3)c12,binding,,1 µM,96
COc1ncc2cc3ccccc3nc2c1C#N,cell-free assay,competition with immobilised ligand,5 µM,92
O=C(NCC1CCOCC1)c1n[nH]cc1NC(=O)c1c(F)cccc1F,binding,competition with immobilised ligand,1 µM,97
Cc1cc(-n2nc(Cc3cc(F)cc(C(F)(F)F)c3)nc2C)ccc1C(N)=O,cell-free assay,competition with immobilised ligand,1 µM,100
N[C@@H]1CCN(c2nccc(-c3cnn4ncccc34)n2)C1,binding,,1 µM,83
FC(F)(F)Oc1cccc(-c2cnc3ccc(-c4ccncc4)nn23)c1,cell-free assay,competition with immobilised ligand,5 µM,34
O=S(=O)(NC1CCC(c2cc(F)ccc2F)(S(=O)(=O)c2ccc(Cl)cc2)CC1)C(F)(F)F (stereo not drawn),cell-free assay,competition with immobilised ligand,1 µM,100
C[C@@H]1CCN(c2nccc(-c3cnn4ncccc34)n2)C1,binding,,1 µM,70
CC1=C(C#N)C(c2ccc3c(c2)c(NC(=O)c2ccccc2C)nn3C)C(C#N)=C(C)N1,cell-free assay,competition with immobilised ligand,1 µM,87
c1cncc(-c2cccc(Nc3nccc(NC4CCCCC4)n3)c2)c1,binding,competition with immobilised ligand,10 µM,21
CC1CCCN1c1nccc(-c2cnn3ncccc23)n1 (stereo not drawn),binding,,1 µM,100
Cc1c(NC(=O)c2cc(C(N)=O)nc3cc(F)ccc23)c(C(F)(F)F)nn1Cc1ccc(C(C)(C)C)cc1,cell-free assay,competition with immobilised ligand,1 µM,100
